KCNK9 inh: blocks the human KCNK9 two-pore domain potassium channel | AID 488922 | HEK293 KCNK9, FluxOR thallium flux fluorescence; stronger effect = lower value | hit rate 1.2% among 310,000 | Q9NPC2 | B-score at 10 µM;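 active means ratio B-score over 3 SD below the library mean, with starting fluorescence within 5 SD of its mean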;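 further: negative B-score means less thallium flux so channel inhibition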
KCNQ1 block: inhibitors of human KCNQ1 potassium channel; B-score at 10 µM; CHO-K1 KCNQ1, FluxOR thallium flux fluorescence; stronger effect = higher value; AID 2642; hit rate 1.3% among 310,000;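 active means compounds whose thallium flux B-score, printed positive for inhibition, exceeds three library SD while starting fluorescence stays within three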;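 further: channel opened by potassium depolarization with thallium stimulus after 20 min compound exposure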
Target sequence (P51787 whole entry, looked up): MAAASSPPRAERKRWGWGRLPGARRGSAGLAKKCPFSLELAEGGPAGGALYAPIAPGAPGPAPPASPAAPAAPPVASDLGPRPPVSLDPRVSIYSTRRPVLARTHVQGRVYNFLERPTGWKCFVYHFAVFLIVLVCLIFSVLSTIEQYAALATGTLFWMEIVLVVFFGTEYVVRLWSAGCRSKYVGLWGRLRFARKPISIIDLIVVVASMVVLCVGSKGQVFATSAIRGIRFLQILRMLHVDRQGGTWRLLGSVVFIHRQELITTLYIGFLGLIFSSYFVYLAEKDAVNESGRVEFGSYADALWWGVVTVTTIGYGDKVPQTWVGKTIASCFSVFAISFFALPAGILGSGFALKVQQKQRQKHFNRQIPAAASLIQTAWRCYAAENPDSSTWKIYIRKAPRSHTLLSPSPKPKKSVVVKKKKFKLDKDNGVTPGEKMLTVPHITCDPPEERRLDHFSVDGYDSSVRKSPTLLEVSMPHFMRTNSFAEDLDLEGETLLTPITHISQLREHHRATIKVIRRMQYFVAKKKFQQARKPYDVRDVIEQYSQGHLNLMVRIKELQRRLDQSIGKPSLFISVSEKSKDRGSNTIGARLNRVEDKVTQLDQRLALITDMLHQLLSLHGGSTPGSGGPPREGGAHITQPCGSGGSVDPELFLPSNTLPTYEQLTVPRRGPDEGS
KCNK3 inh: human KCNK3 channel inhibition, primary screen | O14649 | CHO-KCNK3 thallium flux, FluxOR fluorescence; stronger effect = lower value | B-score at 10 µM | hit rate 0.84% among 340,000 | AID 602410;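 active means B-score under library mean minus 4 SD, starting fluorescence ratio at most library mean plus 5 SD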;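 further: more negative B-score means stronger inhibition of thallium flux through KCNK3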
Kir21 inh: inhibitors of mouse Kir2.1 inward-rectifier potassium channel; P35561; HEK293-Kir2.1, FluxOR thallium flux fluorescence; stronger effect = lower value; hit rate 0.85% among 310,000; B-score at 10 µM; AID 1672;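 active means fluorescence ratio B-score at or below minus 3 SD of library scores, with starting-brightness B-score within 2 SD, cut at about -4.2 in these data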;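 further: channel flux triggered by added potassium and thallium sulfate stimulus; B-score of peak minus minimum fluorescence over baseline after thallium stimulus; more negative B-score means stronger Kir2.1 block with less thallium influx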
hERG rescue: shields human hERG channel from block by proarrhythmic agents | activation (rescue from dofetilide block), less the hit threshold, % at 10 µM | CHO-hERG, FluxOR thallium flux, dofetilide IC70 present | hit rate 0.51% among 310,000 | Q12809;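 active means activation above the mean of controls blocked by dofetilide plus 5 SD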;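 further: thallium influx through hERG after potassium depolarization seen as dye fluorescence rise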
KCNQ1 pot: potentiators or activators of human KCNQ1 potassium channel; P51787; CHO-K1 KCNQ1, thallium flux FluxOR fluorescence; stronger effect = higher value; B-score at 10 µM; hit rate 0.35% among 310,000; AID 2648;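 active means fluorescence ratio B-score, a plate-corrected score, at least three library SD, with initial intensity B-score within 5 SD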
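Assay system: CHO-K1 cells stably expressing KCNQ1; Medium: assay buffer with matched DMSO; Also added: K+/Tl+ depolarizing stimulus; Dosing: single dose; Timing: dye 90 min, compound 20 min, room temperature; Measured by: kinetic FluxOR thallium fluorescence, 10-s 1-Hz baseline, 110-s post-stimulus read; Read-out: peak-minus-minimum fluorescence over initial fluorescence, negative-control normalized, B-scored.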
KCNK9 inh conf: human KCNK9 inhibitor confirmation. hit rate 43% among 4,900. shares compounds with KCNK9 inh. AID 492992. HEK293 KCNK9 cells, FluxOR thallium flux fluorescence. inhibition, % at 10 µM;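 active means thallium signal inhibited by more than 5 SD of the compound-free buffer control wells, on both duplicate plates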
Kir21 sel: selectivity of KCNK9 modulators against mouse Kir2.1. AID 492993. hit rate 4% among 4,900. shares compounds with KCNK9 inh. Kir2.1 cells, FluxOR thallium flux fluorescence. inhibition, % at 10 µM;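 active means thallium signal drop more than 5 SD beyond the mean of the no-compound control wells, seen in both duplicate plates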;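 further: signal is fluorescence rise after thallium addition divided by baseline fluorescence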
HEK293 Tl ctr: second check of KCNK9 modulator effects in non-induced HEK293 cells | shares compounds with KCNK9 inh | FluxOR thallium flux | inhibition, % at 10 µM | hit rate 40% among 4,900 | AID 492997;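 active means thallium signal drop beyond 5 SD of the untreated control mean, on both duplicate plates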
Of the large screens only hits and unclear results are named; the others gave an inactive call (follow-up assays come after a bar, where shown). Shown are actives, neighbours in structure and some others; about 3.7% of the full set was active somewhere.

c1ccc(CNc2ccccn2)cc1	none
CCCOc1ccc(-c2c(C(=O)N/N=C(\C)COc3ccccc3)nnn2-c2nonc2N)cc1	none
CCc1ccccc1NC(=O)CNC(=O)CCNC(=O)Nc1ccccc1	none (no result: KCNK9 inh, KCNQ1 block, Kir21 inh, hERG rescue, KCNQ1 pot)
CCOC(=O)c1c(NC(=O)C2CCN(S(=O)(=O)c3cccs3)CC2)sc(C)c1C	none | KCNK9 inh conf inactive | Kir21 sel inactive | HEK293 Tl ctr inactive
CC(C)(C)C(=O)Nc1ccccc1C(=O)OCC(=O)c1ccc2c(c1)OCCO2	KCNK9 inh -18 | KCNK9 inh conf 62% | Kir21 sel inactive | HEK293 Tl ctr 32%
COc1ccccc1N1CCN(C2CCCN(C(=O)c3cccc(-c4ccco4)c3)C2)CC1 (stereo unspecified)	none | KCNK9 inh conf inactive | Kir21 sel inactive | HEK293 Tl ctr inactive
Cc1ccc(Nc2cc(-c3ccccc3)nc3ncnn23)cc1	none
COc1ccc(CNc2nc3ccccc3n2Cc2ccc(C)cc2)cc1OC	KCNK9 inh -8.48 | KCNK9 inh conf 28.0% | Kir21 sel inactive | HEK293 Tl ctr inactive
CC(C)(C)C(=O)Nc1nnc(COc2ccc(Cl)cc2)s1	none
O=C(CN(CC1CCCO1)C(=O)CNS(=O)(=O)c1ccc(F)cc1)NC1CCCC1 (stereo unspecified)	none
O=C1/C(=C/c2cccc(F)c2)SC(=S)N1NS(=O)(=O)c1ccccc1	none | KCNK9 inh conf inactive | Kir21 sel inactive | HEK293 Tl ctr inactive
N#CC1=C(N)N(c2ccccc2)C(c2ccco2)C1(C#N)C#N (stereo unspecified)	none
CCCCN(C(=O)c1ccc(NC(=O)C(C)C)cc1)c1ccccc1	none
CC(c1ccccc1)N1CC(C(=O)Nc2ccc(F)cc2)CC1=O (stereo unspecified)	none (no result: KCNK9 inh, KCNQ1 block, Kir21 inh, hERG rescue, KCNQ1 pot)
Cc1c(N=NC2=C(O)CC(C)(C)CC2=O)cc2c(c1[N+](=O)[O-])C(C)(C)CC2(C)C	KCNQ1 block 6 | KCNK9 inh conf inactive | Kir21 sel inactive | HEK293 Tl ctr inactive
CC1SCC(NC(=O)c2cccc(Cl)c2)CS1 (stereo unspecified)	KCNK9 inh -10 | KCNK9 inh conf 44.0% | Kir21 sel inactive | HEK293 Tl ctr 26.5%
CSc1cccc(NC(=O)C2CCN(C(=O)c3ccccc3C)CC2)c1	none | KCNK9 inh conf inactive | Kir21 sel inactive | HEK293 Tl ctr inactive
COCc1cc(N2CCOCC2)nc(-c2ccccc2)n1	none
CC(C)Cn1c(N)c(C(=O)COC(=O)c2cc(-c3ccco3)nc3ccccc23)c(=O)n(C)c1=O	none
COc1ccc2oc(C(=O)N(C)CCOc3ccc(Cl)cc3)c(C)c2c1	none | KCNK9 inh conf inactive | Kir21 sel inactive | HEK293 Tl ctr inactive
CC1CCC(NC(=O)CNC(=O)Cc2cccc3ccccc23)CC1 (stereo unspecified)	none
CC(C)C[C@H](NC(=O)c1nc[nH]c1C(=O)N1CCN(C(=O)OC(C)(C)C)CC1)C(=O)OC(C)(C)C	none
COc1cccc(C2CCCN2Cc2nc(CCC(C)C)no2)c1 (stereo unspecified)	none | KCNK9 inh conf inactive | Kir21 sel inactive | HEK293 Tl ctr inactive
Cc1cc(CNC(=O)COC(=O)C2CC3CCCC(C2)C3=O)cc(C)c1O (stereo unspecified)	none (no result: KCNK9 inh, KCNQ1 block, Kir21 inh, hERG rescue, KCNQ1 pot)
COc1ccccc1/C=C/C1(C(=O)NC2CCCC2)CC(=O)N1c1ccc(C)cc1 (stereo unspecified)	KCNK9 inh -9.8 | KCNK9 inh conf inactive | Kir21 sel inactive | HEK293 Tl ctr 40%
COc1ccc(C(=O)N/C=C/n2cnc3cc(C(F)(F)F)ccc32)cc1	none
N/C(=N\OC(=O)c1cccc2ccccc12)c1ccc(Br)cc1	KCNK9 inh -8.3 | KCNK9 inh conf 35% | Kir21 sel inactive | HEK293 Tl ctr 28%
CCOC(=O)c1cc(C(=O)NN)c(C)nc1C	none
C[C@]12CCC[C@H](O1)c1c(cc3c(c1O)C(=O)c1c(O)cc(O)cc1C3=O)O2	KCNK9 inh -12.4, KCNQ1 block 14, KCNK3 inh -10.2 | KCNK9 inh conf 57.5% | Kir21 sel inactive | HEK293 Tl ctr 42.5%
CC(=O)NC(=S)Nc1ccc(S(=O)(=O)N(C)Cc2ccccc2)cc1	none
Cc1ccc(Cl)cc1NS(=O)(=O)c1ccccc1	none (no result: KCNK9 inh, KCNQ1 block, Kir21 inh, hERG rescue, KCNQ1 pot)
COc1cccc(NC(=O)N(CCCN2CCOCC2)C(C)c2cc3cccc(OC)c3o2)c1 (stereo unspecified)	KCNK9 inh -8.3 | KCNK9 inh conf 40% | Kir21 sel inactive | HEK293 Tl ctr 31%
CSc1ccc(/C=N/N2CCN(Cc3ccc(C)cc3C)CC2)cc1	none | KCNK9 inh conf inactive | Kir21 sel inactive | HEK293 Tl ctr inactive
CCCCn1c(N)c(N(CCC(C)C)C(=O)C2CC(=O)N(c3ccc(OC)cc3OC)C2)c(=O)[nH]c1=O (stereo unspecified)	none
O=[N+]([O-])c1ccc(S(=O)(=O)NN=Cc2ccc(Cl)c(Cl)c2)cc1	none (no result: KCNK9 inh, KCNQ1 block, Kir21 inh, hERG rescue, KCNQ1 pot)
CCN(CC)S(=O)(=O)c1cnccc1N1CCN(c2cccc(Cl)c2)CC1	KCNK9 inh -9.8 | KCNK9 inh conf 36% | Kir21 sel inactive | HEK293 Tl ctr 27%
CCCCN1CC(=O)N2[C@@H]3c4cc(OC)ccc4OC[C@@H]3[C@H](C(=O)OCC)[C@]2(C)C1=O	none (no result: KCNK9 inh, KCNQ1 block, Kir21 inh, hERG rescue, KCNQ1 pot)
CCC(C(=O)NCc1ccc(F)cc1)N(Cc1cccs1)C(=O)c1snc(C(N)=O)c1N (stereo unspecified)	none
CC(Sc1nnc(CN2CCCC2)n1Cc1ccccc1)C(=O)Nc1ccc(F)c(F)c1F (stereo unspecified)	none (no result: KCNK9 inh, KCNQ1 block, Kir21 inh, hERG rescue, KCNQ1 pot)
O=C(COC(=O)c1oc2ccccc2c1CSc1ccc(Cl)cc1)NC1CCCC1	KCNK9 inh -8.1, KCNQ1 block 10 | KCNK9 inh conf 32.0% | Kir21 sel 36.5% | HEK293 Tl ctr 50.5%
Cc1ccc(C)c(N2CCN(C3CCCCC3NS(=O)(=O)c3ccccc3)CC2)c1 (stereo unspecified)	KCNK9 inh -16.4, KCNQ1 block 8, KCNK3 inh -12.1 | KCNK9 inh conf 52.0% | Kir21 sel inactive | HEK293 Tl ctr 31.0%
CSc1ccc(C(=O)C2CCCN(C(=O)c3cc(C)n(C)n3)C2)cc1 (stereo unspecified)	none | KCNK9 inh conf inactive | Kir21 sel inactive | HEK293 Tl ctr inactive
CCOC(=O)C1(CC2CC2)CCN(Cc2cn(C)c3ccccc23)CC1	none | KCNK9 inh conf inactive | Kir21 sel inactive | HEK293 Tl ctr inactive
CN(CC(=O)Nc1c(Cl)cccc1Cl)C(=O)C1CC(=O)N(Cc2ccccc2)C1 (stereo unspecified)	none (no result: KCNK9 inh, KCNQ1 block, Kir21 inh, hERG rescue, KCNQ1 pot)

Source: PubChem BioAssay (Johns Hopkins Ion Channel Center)
